This passage reports IC50 and Ki results from ChEMBL document CHEMBL1126834, “Chemistry, binding affinities, and behavioral properties of a new class of "antineophobic" mitochondrial DBI receptor complex (mDRC) ligands” (J Med Chem, 1993).

Test [1] can be described thus: Inhibitory activity at GABA B receptor, measured by the ability to displace [3H]baclofen from GABA B receptor in rat brain. Format: tissue-based.
A short description of test [2]: Inhibitory activity by measuring its ability to displace [3H]glycine from glycine receptor in rat brain. Format: tissue-based.
In test [3] the target is Cannabinoid receptor 1 (Rattus norvegicus, UniProt P20272). Description: Inhibitory activity, measured by displacement [3H]CP-55940 from cannabinoid receptor (CB1) in rat brain. Type of test: tissue-based.
For test [4], the target named is GABA-A receptor; anion channel. Description: Inhibitory activity at GABA A receptor, measured by the ability to displace [3H]GABA from GABA A receptor in rat brain. Format: tissue-based.
The target of test [5] is GABA-A receptor; anion channel. Description: Inhibitory activity at GABA A receptor, measured by the ability to displace [3H]flumazenil from GABA A receptor in rat brain. Type of test: tissue-based.
Test [6] is described as follows: Inhibitory activity by measuring its ability to displace [3H]spiperone from dopamine or serotonin 5-HT-1 receptors in rat brain. Format: tissue-based.
A short description of test [7]: Tested for inhibitory activity by measuring its ability to displace [3H]AMPA from glutamate (non-NMDA) receptor in rat brain. Format: tissue-based.
For test [8], the target named is Adrenergic receptor beta (Rattus norvegicus, UniProt P18090+P10608+P26255). In words: Inhibitory activity by measuring its ability to displace [125I]pindolol from beta-adrenergic receptor in rat brain. Format: tissue-based.
The target in test [9] is GABA-A receptor; anion channel. Description: Inhibitory activity at GABA A receptor, measured by the ability to displace [35S]TBPS from GABA A receptor in rat brain. Type of test: tissue-based.
The target in test [10] is Serotonin 2 (5-HT2) receptor (Rattus norvegicus). Description: Inhibitory activity by measuring its ability to displace [3H]ketanserin from serotonin receptor in rat brain.
The target in test [11] is Glutamate NMDA receptor. Description: Inhibitory activity by measuring its ability to displace [3H]-MK-801 from glutamate(NMDA) receptor in rat brain. Format: tissue-based.
The target of test [12] is T1, Gastrin/cholecystokinin type B receptor (Rattus norvegicus, UniProt P30553).
T1 sequence (P30553 whole entry): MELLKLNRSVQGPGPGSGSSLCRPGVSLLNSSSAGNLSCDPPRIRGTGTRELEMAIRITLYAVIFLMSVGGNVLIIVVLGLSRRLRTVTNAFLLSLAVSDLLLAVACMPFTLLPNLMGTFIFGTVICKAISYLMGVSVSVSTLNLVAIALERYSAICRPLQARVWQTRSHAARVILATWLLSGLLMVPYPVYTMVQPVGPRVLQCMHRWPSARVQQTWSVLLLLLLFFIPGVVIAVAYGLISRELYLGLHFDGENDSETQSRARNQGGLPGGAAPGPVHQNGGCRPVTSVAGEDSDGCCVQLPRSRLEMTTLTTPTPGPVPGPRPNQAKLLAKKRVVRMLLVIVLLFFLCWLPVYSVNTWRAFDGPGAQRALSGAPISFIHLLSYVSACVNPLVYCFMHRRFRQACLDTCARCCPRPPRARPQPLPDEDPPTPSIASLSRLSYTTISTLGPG
Description: Inhibitory activity by measuring its ability to displace [3H]L-365260 from cholecystokinin receptor in rat brain. Type of test: tissue-based.

Test [13] has as its target Adrenergic receptor alpha. In words: Inhibitory activity by measuring its ability to displace [3H]WB-4101 from alpha-adrenergic receptor in rat brain. Type of test: tissue-based.
Test [14] addresses Adrenergic receptor alpha. Description: Displacement of [3H]clonidine from alpha-adrenergic receptor in rat brain. Format: tissue-based. A general note: In a radioligand displacement assay an active substance lowers the binding of a labelled ligand.
Test [15] addresses Sigma receptor (Rattus norvegicus). Description: Tested for inhibitory activity by measuring its ability to displace [3H]3-PPP from sigma receptor in rat brain.
Test [16] concerns the target Opioid receptor (Rattus norvegicus, UniProt P33533+P34975+P33535). Description: Inhibition of [3H]naxolone binding to opiate receptors in rat brain. Format: tissue-based.
Test [17] deals with GABA-A receptor; anion channel. Description: Inhibitory activity at GABA A receptor, measured by the ability to displace [3H]zolpidem from GABA A receptor in rat brain. Format: tissue-based.
Test [18] has as its target Translocator protein (Rattus norvegicus, UniProt P16257). Description: Binding affinity against mitochondrial DBI complex (peripheral benzodiazepine receptor) using primary cultures of glial cells. A digest of the protocol: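 Glia from cerebella of 8-day-old Sprague–Dawley rat pups, trypsin-dissociated and grown 14 days (~95% astroglia). Cells lysed in 50 mM Hepes pH 7.4, 4 μg protein per tube. Incubated with [3H]4'-chlorodiazepam and competitor for 90 min at 4 °C, then filtered. Nonspecific binding defined with 10 μM 4'-chlorodiazepam. Triplicate competition curves; IC50 by nonlinear regression, converted to Ki (Bylund–Yamamura).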

The target in test [19] is Adrenergic receptor alpha. Description: Inhibitory activity by measuring its ability to displace [3H]clonidine from alpha-adrenergic receptor in rat brain. Type of test: tissue-based.

Chain of Translocator protein (P16257 whole entry, looked up): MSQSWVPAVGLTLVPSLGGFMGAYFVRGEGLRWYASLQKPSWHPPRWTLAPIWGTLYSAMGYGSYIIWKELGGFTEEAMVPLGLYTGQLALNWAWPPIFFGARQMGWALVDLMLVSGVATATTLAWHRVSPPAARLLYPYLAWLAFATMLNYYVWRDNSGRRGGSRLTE
Chain of Cannabinoid receptor 1 (P20272 whole entry): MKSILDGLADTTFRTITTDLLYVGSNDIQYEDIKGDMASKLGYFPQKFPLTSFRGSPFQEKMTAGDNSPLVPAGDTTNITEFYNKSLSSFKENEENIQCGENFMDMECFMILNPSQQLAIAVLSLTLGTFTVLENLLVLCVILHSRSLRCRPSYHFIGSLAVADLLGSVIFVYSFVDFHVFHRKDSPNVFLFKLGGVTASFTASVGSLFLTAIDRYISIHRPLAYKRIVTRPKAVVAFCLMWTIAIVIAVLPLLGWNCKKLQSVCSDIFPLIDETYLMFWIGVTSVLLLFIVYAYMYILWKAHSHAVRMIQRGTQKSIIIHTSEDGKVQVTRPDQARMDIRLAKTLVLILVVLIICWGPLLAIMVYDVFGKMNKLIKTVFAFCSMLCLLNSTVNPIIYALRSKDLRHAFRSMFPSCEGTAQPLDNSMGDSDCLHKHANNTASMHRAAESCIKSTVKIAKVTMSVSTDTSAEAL

For the molecule `CCCCCCCCCCCCCCCCCCNC(=O)Cc1c(-c2ccccc2)[nH]c2ccccc12`, the IC50 in [1], in test [2], in test [3], in [4], in [5] and in test [6] was more than 1000 nM throughout. Moreover, the half-maximal inhibitory concentration (IC50) in test [7], in [8], in test [9], in [10], in test [11] and in [12] was more than 1000 nM throughout. The half-maximal inhibitory concentration (IC50) in [13], in test [14], in [15], in test [16] and in test [17] was more than 1000 nM each time.
For `CCCN(CCC)C(=O)/C=C/c1c(-c2ccc(Cl)cc2)[nH]c2ccccc12`, the half-inhibitory concentration (IC50) in test [1], in [2], in [3], in test [4], in test [5] and in test [6] was more than 1000 nM each time. The IC50 in [7], in test [8], in test [9], in test [10], in [11] and in test [12] was more than 1000 nM each time. The 50% inhibitory concentration (IC50) in [13], in test [15], in test [16], in test [19] and in [17] was more than 1000 nM in each case. In test [18], this molecule yielded an inhibitory constant (Ki) of 400 nM.
For `CCCN(CCC)C(=O)Cc1c(-c2ccc(Cl)cc2)[nH]c2ccc(Cl)cc12`, the concentration for half-maximal inhibition (IC50) in test [1], in [2], in test [3], in test [4], in [5] and in test [6] was more than 1000 nM in each case. Besides, the 50% inhibitory concentration (IC50) in [7], in [8], in test [9], in test [10], in [11] and in [12] was more than 1000 nM throughout. Further, the IC50 in test [13], in test [15], in test [16], in test [19] and in test [17] was more than 1000 nM in each case. Further, in test [18], affinity was put at a Ki of 3.9 nM.
Regarding `CCCCCCNC(=O)Cc1c(-c2ccccc2)[nH]c2ccccc12`, the IC50 in [1], in [2], in test [3], in [4], in [5] and in test [6] was more than 1000 nM in each case. Also, the IC50 in test [7], in [8], in test [9], in [10], in test [11] and in test [12] was more than 1000 nM throughout. Besides, the IC50 in test [13], in test [15], in test [16], in [19] and in [17] was more than 1000 nM each time. The molecule further registered a Ki in test [18] of 96 nM.
As to `CCCN(CCC)C(=O)Cc1c(-c2ccc(Cl)cc2)n(C)c2ccccc12`, the concentration for half-maximal inhibition (IC50) in test [1], in [2], in test [3], in test [4], in test [5] and in test [6] was more than 1000 nM throughout. The IC50 in test [7], in [8], in [9], in test [10], in test [11] and in test [12] was more than 1000 nM each time. Moreover, the IC50 in test [13], in [15], in test [16], in test [19] and in [17] was more than 1000 nM in each case. The inhibition constant Ki in test [18] stood at 340 nM.
Turning to `CCCN(CCC)C(=O)Cc1c(-c2ccccc2)[nH]c2cc(F)ccc12`, the IC50 in test [1], in test [2], in test [3], in [4], in [5] and in test [6] was more than 1000 nM each time. Moreover, the concentration for half-maximal inhibition (IC50) in test [7], in [8], in test [9], in test [10], in [11] and in test [12] was more than 1000 nM in each case. The half-inhibitory concentration (IC50) in test [13], in test [15], in [16], in test [19] and in [17] was more than 1000 nM in each case. Further, the inhibitory constant (Ki) in [18] stood at 202 nM.
`CCCCCCCCN(CCCCCCCC)C(=O)Cc1c(-c2ccccc2)[nH]c2ccccc12`: the IC50 in test [1], in test [2], in test [3], in [4], in test [5] and in [6] was more than 1000 nM throughout. For the same molecule, the half-maximal inhibitory concentration (IC50) in test [7], in test [8], in [9], in [11], in test [12] and in [13] was more than 1000 nM throughout. Moreover, the IC50 in test [14] and in [17] was more than 1000 nM in each case. This molecule yielded a Ki in test [18] of more than 1000 nM.
For the molecule `CCCCCN(CCCCC)C(=O)Cc1c(-c2ccc(F)cc2)[nH]c2ccccc12`, the concentration for half-maximal inhibition (IC50) in [1], in test [2], in [3], in [4], in test [5] and in [6] was more than 1000 nM in each case. Besides, the 50% inhibitory concentration (IC50) in [7], in test [8], in test [9], in test [10], in test [11] and in test [12] was more than 1000 nM each time. Besides, the concentration for half-maximal inhibition (IC50) in test [13], in test [15], in [16], in [19] and in [17] was more than 1000 nM throughout. In [18], this molecule registered a Ki of 15 nM.
As to `CCCN(CCC)C(=O)Cc1c(-c2ccc(Br)cc2)[nH]c2ccccc12`, the IC50 in test [1], in test [2], in test [3], in test [4], in [5] and in test [6] was more than 1000 nM in each case. For the same molecule, the IC50 in test [7], in [8], in [9], in test [10], in test [11] and in test [12] was more than 1000 nM throughout. For the same molecule, the IC50 in test [13], in [15], in [16], in [19] and in test [17] was more than 1000 nM throughout. This molecule also returned an inhibition constant Ki in [18] of 216 nM.

A word on the IC50: it is the concentration that gives 50% inhibition. Higher therefore signals lower potency. As a reminder, the Ki is the dissociation constant of the complex between target and ligand, obtained from inhibition or displacement.
